From ChEMBL document CHEMBL1122168, “Species- or isozyme-specific enzyme inhibitors. 6. Synthesis and evaluation of two-substrate condensation products as inhibitors of hexokinases and thymidine kinases” (J Med Chem, 1982)

Assays:
Hexokinase-2 = target: T1, Hexokinase-2 (Rattus norvegicus, UniProt P27881); test: Evaluated for the inhibition constant Ki against Hexokinase, type II
T1 sequence (P27881 whole entry): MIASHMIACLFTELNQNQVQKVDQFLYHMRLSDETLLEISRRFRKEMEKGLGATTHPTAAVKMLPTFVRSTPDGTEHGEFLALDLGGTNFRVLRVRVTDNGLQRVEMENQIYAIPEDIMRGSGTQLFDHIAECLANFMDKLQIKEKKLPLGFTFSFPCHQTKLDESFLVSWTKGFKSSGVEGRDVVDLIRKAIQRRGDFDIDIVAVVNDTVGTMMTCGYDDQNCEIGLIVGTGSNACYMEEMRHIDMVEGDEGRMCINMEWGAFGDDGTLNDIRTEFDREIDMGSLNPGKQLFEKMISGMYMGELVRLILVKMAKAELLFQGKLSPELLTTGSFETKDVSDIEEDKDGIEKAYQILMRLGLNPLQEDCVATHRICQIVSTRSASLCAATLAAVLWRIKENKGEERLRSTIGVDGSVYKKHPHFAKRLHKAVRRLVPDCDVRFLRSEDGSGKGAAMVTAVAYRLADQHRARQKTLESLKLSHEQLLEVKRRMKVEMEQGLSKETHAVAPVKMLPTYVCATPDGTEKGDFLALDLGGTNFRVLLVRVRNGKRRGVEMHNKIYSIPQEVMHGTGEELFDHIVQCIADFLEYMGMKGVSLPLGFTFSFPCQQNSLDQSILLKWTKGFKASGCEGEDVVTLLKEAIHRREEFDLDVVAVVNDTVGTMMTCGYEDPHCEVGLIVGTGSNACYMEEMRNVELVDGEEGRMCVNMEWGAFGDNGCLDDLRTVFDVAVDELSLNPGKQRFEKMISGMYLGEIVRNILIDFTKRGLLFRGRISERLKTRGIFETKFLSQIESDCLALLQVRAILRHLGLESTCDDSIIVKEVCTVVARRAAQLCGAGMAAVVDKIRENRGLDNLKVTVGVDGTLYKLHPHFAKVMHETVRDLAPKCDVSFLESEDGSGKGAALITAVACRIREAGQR
Procedure, shortened: (§1)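 Yeast HK or rat HK II (isoelectric focusing, dialysed with 0.5 mM DTT). PK/LDH-coupled assay in 0.05 M Tris-HCl pH 7.6 with 6.6 mM MgCl2, 10 mM glucose, 0.45 mM NADH, 0.55 mM PEP, 20 mM KCl. NADH loss followed at 340 nm, 22 °C. Variable MgATP at 0.6–4.0 × KM. Inhibitors given as equimolar Mg complexes.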

[1] = target: T2, Hexokinase-1 (Rattus norvegicus) (UniProt P05708); test: Evaluated for the inhibition of Hexokinase, type I -catalyzed reactionsI at 0.6 mM concentration
T2 sequence (whole entry): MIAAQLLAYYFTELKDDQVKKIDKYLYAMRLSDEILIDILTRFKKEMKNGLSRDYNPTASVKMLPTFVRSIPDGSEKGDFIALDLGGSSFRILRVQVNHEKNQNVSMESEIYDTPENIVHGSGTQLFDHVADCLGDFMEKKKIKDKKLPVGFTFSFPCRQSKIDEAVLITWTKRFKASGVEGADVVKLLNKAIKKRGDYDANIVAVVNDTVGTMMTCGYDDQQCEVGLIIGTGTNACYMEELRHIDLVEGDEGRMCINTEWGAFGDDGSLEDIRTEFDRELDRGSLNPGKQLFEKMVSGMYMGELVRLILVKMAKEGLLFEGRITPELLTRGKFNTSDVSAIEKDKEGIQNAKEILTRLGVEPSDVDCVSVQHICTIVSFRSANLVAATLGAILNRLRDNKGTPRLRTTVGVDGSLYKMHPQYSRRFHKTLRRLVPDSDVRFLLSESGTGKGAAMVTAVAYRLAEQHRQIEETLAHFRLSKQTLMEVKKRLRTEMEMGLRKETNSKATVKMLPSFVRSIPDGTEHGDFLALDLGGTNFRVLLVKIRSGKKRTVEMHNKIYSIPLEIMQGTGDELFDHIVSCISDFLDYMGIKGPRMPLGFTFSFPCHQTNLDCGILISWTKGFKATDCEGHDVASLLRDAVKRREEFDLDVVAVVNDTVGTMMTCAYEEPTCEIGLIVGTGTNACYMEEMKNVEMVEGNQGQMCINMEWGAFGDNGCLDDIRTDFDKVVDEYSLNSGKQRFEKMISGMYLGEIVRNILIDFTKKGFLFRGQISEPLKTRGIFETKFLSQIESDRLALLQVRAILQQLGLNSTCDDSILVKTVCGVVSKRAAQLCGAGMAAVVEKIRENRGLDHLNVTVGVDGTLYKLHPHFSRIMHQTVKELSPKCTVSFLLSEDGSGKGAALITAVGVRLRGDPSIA
Procedure, shortened: (§2)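 Rat HK I, II or III from isoelectric focusing, dialysed with 0.5 mM DTT. PK/LDH-coupled assay in 0.05 M Tris-HCl pH 7.6 with 6.6 mM MgCl2, 10 mM α-D-glucose, 0.45 mM NADH, 0.55 mM PEP and 20 mM KCl. Reactions started with enzyme; rates read from 340 nm absorbance change at 22 °C.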

[2] = target: T3, Hexokinase-2 (Rattus norvegicus) (UniProt P27881); test: Evaluated for the inhibition of Hexokinase, type II catalyzed reactions at 0.6 mM concentration
T3 sequence (whole entry): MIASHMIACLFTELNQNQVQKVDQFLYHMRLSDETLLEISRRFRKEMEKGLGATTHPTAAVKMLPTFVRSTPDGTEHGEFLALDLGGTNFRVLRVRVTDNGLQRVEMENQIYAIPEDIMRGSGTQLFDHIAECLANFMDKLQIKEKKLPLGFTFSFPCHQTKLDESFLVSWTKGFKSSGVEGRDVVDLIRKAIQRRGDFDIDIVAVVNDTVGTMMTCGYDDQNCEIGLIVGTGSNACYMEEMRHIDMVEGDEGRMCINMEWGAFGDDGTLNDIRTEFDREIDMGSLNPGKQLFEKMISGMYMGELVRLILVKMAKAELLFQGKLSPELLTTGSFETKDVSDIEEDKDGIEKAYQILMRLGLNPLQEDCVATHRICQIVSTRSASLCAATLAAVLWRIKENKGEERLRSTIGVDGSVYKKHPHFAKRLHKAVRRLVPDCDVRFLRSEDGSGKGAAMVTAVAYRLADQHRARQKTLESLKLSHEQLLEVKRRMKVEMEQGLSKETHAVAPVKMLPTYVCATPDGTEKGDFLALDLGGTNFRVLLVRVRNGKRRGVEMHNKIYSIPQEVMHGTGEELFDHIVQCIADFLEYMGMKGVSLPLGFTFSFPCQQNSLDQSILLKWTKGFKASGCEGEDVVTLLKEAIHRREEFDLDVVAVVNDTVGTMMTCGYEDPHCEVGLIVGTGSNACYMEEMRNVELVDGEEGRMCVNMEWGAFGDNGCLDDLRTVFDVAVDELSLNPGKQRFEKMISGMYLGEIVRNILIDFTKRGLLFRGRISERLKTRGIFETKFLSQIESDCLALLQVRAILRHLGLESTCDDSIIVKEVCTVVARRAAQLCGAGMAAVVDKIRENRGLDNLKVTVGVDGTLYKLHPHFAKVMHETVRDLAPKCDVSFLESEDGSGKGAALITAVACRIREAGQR
Procedure, shortened: as §2

[3] = target: T3, Hexokinase-2 (Rattus norvegicus); test: Evaluated for the inhibition of Hexokinase, type II catalyzed reactionsI at 0.3 mM concentration
Procedure, shortened: as §2

[4] = Evaluated for the inhibition constant Ki against hexokinase in yeast; set-up: species or system Saccharomyces cerevisiae
Procedure, shortened: as §1

[5] = target: T4, Hexokinase-3 (Rattus norvegicus) (UniProt P27926); test: Evaluated for the inhibition of Hexokinase type III catalyzed reactions at 0.3 mM concentration
T4 sequence (whole entry): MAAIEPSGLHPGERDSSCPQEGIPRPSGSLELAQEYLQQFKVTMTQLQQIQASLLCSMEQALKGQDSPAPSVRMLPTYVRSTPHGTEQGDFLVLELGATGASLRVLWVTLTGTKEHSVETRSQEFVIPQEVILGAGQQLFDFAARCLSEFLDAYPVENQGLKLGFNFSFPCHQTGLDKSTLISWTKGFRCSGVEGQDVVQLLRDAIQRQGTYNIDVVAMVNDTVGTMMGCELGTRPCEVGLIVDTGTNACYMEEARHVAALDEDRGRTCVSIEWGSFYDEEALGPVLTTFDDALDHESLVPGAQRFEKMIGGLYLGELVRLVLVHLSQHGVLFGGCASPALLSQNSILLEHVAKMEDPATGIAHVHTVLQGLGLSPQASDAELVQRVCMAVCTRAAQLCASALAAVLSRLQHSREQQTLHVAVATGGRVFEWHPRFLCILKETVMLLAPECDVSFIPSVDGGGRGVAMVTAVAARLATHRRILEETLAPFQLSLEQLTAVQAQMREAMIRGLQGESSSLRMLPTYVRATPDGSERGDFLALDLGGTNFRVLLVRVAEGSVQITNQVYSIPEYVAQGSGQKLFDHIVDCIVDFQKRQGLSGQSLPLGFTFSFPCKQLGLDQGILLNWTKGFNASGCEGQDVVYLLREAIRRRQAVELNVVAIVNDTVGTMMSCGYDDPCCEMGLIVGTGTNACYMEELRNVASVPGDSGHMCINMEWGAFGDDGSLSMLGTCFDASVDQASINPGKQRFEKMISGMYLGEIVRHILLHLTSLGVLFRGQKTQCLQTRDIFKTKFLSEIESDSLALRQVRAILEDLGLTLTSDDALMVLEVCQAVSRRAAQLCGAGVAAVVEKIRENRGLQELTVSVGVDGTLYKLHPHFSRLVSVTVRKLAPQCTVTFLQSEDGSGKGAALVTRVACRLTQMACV
Procedure, shortened: as §2

[6] = target: T4, Hexokinase-3 (Rattus norvegicus); test: Evaluated for the inhibition of Hexokinase type III catalyzed reactions at 0.6 mM concentration
Procedure, shortened: as §2

[7] = target: T2, Hexokinase-1 (Rattus norvegicus); test: Evaluated for the inhibition of Hexokinase, type I -catalyzed reactions at 0.3 mM concentration
Procedure, shortened: as §2

[8] = target: T3, Hexokinase-2 (Rattus norvegicus); test: Evaluated for the inhibition of Hexokinase, type II catalyzed reactions at 0.3 mM concentration
Procedure, shortened: as §2

[9] = target: T2, Hexokinase-1 (Rattus norvegicus); test: Evaluated for the inhibition of Hexokinase, type I -catalyzed reactions at 0.6 mM concentration
Procedure, shortened: as §2

[10] = substrate: Nc1ncnc2c1ncn2[C@@H]1O[C@H](COP(=O)(O)OP(=O)(O)OP(=O)(O)O)[C@@H](O)[C@H]1O
[11] = substrate: Cc1cn([C@H]2C[C@H](O)[C@@H](CO)O2)c(=O)[nH]c1=O
[12] = substrate: Nc1ncnc2c1ncn2[C@@H]1O[C@H](COP(=O)(O)OP(=O)(O)OP(=O)(O)O)[C@@H](O)[C@H]1O; remark: listed apart in the source
[13] = substrate: Cc1cn([C@H]2C[C@H](O)[C@@H](CO)O2)c(=O)[nH]c1=O; remark: listed apart in the source
[14] = substrate: Nc1ncnc2c1ncn2[C@@H]1O[C@H](COP(=O)(O)OP(=O)(O)OP(=O)(O)O)[C@@H](O)[C@H]1O; remark: listed apart in the source

Nc1ncnc2c1ncn2[C@@H]1O[C@H](COP(=O)(O)OP(=O)(O)OP(=O)(O)O)[C@@H](O)[C@H]1O
Km (Saccharomyces cerevisiae): 210 µM

Nc1ncnc2c1ncn2C1O[C@H](COP(=O)(O)OP(=O)(O)OP(=O)(O)OC[C@@H]2O[C@@H](O)[C@@H](O)[C@H](O)[C@H]2O)[C@@H](O)[C@H]1O (stereo partly specified)
Ki (Hexokinase-2): 2.2 mM
inhibition [1]: 5.6%
inhibition [2]: 10.1%
inhibition [3]: 4.4%
Ki [4]: 1.4 mM
inhibition [5]: 3.1%
inhibition [6]: 6.2%
inhibition [7]: 9.3%

Nc1ncnc2c1ncn2C1O[C@H](COP(=O)(O)OP(=O)(O)OP(=O)(O)OP(=O)(O)OC[C@@H]2O[C@@H](O)[C@@H](O)[C@H](O)[C@H]2O)[C@@H](O)[C@H]1O (stereo partly specified)
inhibition [8]: 28%
inhibition [2]: 30%
Ki [4]: 3.5 mM
inhibition [5]: 6.5%
inhibition [6]: 8.7%
inhibition [9]: 8%
inhibition [7]: 4.7%

B1: Hexokinase-2 (Rattus norvegicus), P27881 (protein)
chain: MIASHMIACLFTELNQNQVQKVDQFLYHMRLSDETLLEISRRFRKEMEKGLGATTHPTAAVKMLPTFVRSTPDGTEHGEFLALDLGGTNFRVLRVRVTDNGLQRVEMENQIYAIPEDIMRGSGTQLFDHIAECLANFMDKLQIKEKKLPLGFTFSFPCHQTKLDESFLVSWTKGFKSSGVEGRDVVDLIRKAIQRRGDFDIDIVAVVNDTVGTMMTCGYDDQNCEIGLIVGTGSNACYMEEMRHIDMVEGDEGRMCINMEWGAFGDDGTLNDIRTEFDREIDMGSLNPGKQLFEKMISGMYMGELVRLILVKMAKAELLFQGKLSPELLTTGSFETKDVSDIEEDKDGIEKAYQILMRLGLNPLQEDCVATHRICQIVSTRSASLCAATLAAVLWRIKENKGEERLRSTIGVDGSVYKKHPHFAKRLHKAVRRLVPDCDVRFLRSEDGSGKGAAMVTAVAYRLADQHRARQKTLESLKLSHEQLLEVKRRMKVEMEQGLSKETHAVAPVKMLPTYVCATPDGTEKGDFLALDLGGTNFRVLLVRVRNGKRRGVEMHNKIYSIPQEVMHGTGEELFDHIVQCIADFLEYMGMKGVSLPLGFTFSFPCQQNSLDQSILLKWTKGFKASGCEGEDVVTLLKEAIHRREEFDLDVVAVVNDTVGTMMTCGYEDPHCEVGLIVGTGSNACYMEEMRNVELVDGEEGRMCVNMEWGAFGDNGCLDDLRTVFDVAVDELSLNPGKQRFEKMISGMYLGEIVRNILIDFTKRGLLFRGRISERLKTRGIFETKFLSQIESDCLALLQVRAILRHLGLESTCDDSIIVKEVCTVVARRAAQLCGAGMAAVVDKIRENRGLDNLKVTVGVDGTLYKLHPHFAKVMHETVRDLAPKCDVSFLESEDGSGKGAALITAVACRIREAGQR
Km [10]: 710 µM

B2: Thymidine kinase, cytosolic (Rattus norvegicus), P27158 (protein)
chain: MSYINLPTVLPISPSKTRGQIQVILGPMFSGKSTELMRRVRRFQIAQYKCLVIKYAKDTRYSNSFSTHDRNTMDALPACMLKDVAQEALGVAVIGIDEGQFFPDIVDFCETMANTGKTVIV
Km [11]: 8 µM
Km [12]: 190 µM
Km [13]: 1.6 µM
Km [14]: 180 µM
